The target in assay [1] is T1, Serine/threonine-protein kinase B-raf (Homo sapiens, UniProt P15056, V600E). Put plainly: Inhibition of BRAF V600E mutant. Put shortly: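 Purified, isolated V600E BRAF enzyme assayed in vitro; potency reported as IC50.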
Assay [2] can be described thus: Growth inhibition of human WM266.4 cells expressing BRAF V600E mutant after 5 days by SRB assay. In kind it is functional. The settings on record: WM 266-4, 120 h. A digest of the protocol:
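WM266.4 human melanoma cells, which are driven by mutant BRAF, were assayed for proliferation by sulforhodamine B (SRB) staining; the value is a GI50.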
On the technique in general: The SRB assay estimates cell density from bound dye.

Assay [3] addresses T1, Serine/threonine-protein kinase B-raf. The assay can be described thus: Inhibition of BRAF V600E mutant-mediated ERK phosphorylation in human WM266.4 cells. The class given is cell-based. A digest of the protocol:
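Cellular pathway read-out: ERK phosphorylation (pERK) was measured in WM266.4 melanoma cells and reported as an IC50.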

The test system of the next assay is WM1361. The assay can be described thus: Growth inhibition of human WM1361 cells expressing NRAS mutant after 5 days by SRB assay. The class given is functional, cell-based.

The source made the active and inactive calls. The calls are words filed in the database; no cut-off is given here.

T1 sequence (P15056 2-766 V600E limits assumed): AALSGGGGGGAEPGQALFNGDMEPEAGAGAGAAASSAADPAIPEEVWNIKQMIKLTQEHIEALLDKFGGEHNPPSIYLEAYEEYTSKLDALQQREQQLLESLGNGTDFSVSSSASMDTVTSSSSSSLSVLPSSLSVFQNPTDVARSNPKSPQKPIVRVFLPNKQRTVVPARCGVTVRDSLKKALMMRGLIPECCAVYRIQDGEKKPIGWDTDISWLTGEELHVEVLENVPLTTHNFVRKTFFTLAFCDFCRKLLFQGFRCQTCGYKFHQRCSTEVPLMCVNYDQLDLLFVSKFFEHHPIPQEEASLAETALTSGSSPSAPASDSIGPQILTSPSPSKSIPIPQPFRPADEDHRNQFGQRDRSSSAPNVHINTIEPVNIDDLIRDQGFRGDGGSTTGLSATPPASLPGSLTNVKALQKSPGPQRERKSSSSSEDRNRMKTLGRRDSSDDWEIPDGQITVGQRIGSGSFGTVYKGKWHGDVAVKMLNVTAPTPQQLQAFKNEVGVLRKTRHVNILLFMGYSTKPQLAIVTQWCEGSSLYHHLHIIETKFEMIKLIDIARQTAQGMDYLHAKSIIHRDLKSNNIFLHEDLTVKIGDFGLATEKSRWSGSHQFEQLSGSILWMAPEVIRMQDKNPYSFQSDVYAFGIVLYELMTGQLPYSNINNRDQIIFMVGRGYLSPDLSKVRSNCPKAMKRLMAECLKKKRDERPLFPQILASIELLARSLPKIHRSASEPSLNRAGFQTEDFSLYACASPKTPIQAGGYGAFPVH

In general, IC50 refers to the concentration at which inhibition is half-maximal. A high value points to a need for much substance. For orientation: GI50 means the concentration giving 50% growth inhibition. With `O=C(Nc1ccc(Cl)c(C(F)(F)F)c1)Nc1ccc(Oc2ccnc3[nH]c(=O)[nH]c23)cc1Cl`, the figures for the IC50 in assay [1] and in assay [3] were 0.023 µM and 1.33 µM, respectively. Further, in assay [2], the GI50 came out at 2 µM.
Taken in the same sequence, the figures for `CSc1cc(Oc2ccnc3[nH]c(=O)[nH]c23)ccc1NC(=O)Nc1ccc(Cl)c(C(F)(F)F)c1` were 0.001 µM, 0.61 µM and 0.47 µM.
Taken in the same sequence, the figures for `O=C(Nc1ccc(Cl)c(C(F)(F)F)c1)Nc1ccc(Oc2ccnc3[nH]c(=O)[nH]c23)cc1-c1ccccc1` were 6.5 µM, more than 100 µM and 5.1 µM.
For `Cn1c(=O)[nH]c2c(Oc3ccc(NC(=O)Nc4cccc(C(C)(C)C)c4)c4ccccc34)ccnc21`, the figures for the IC50 in assay [1] and in assay [3] were 0.43 µM and 46 µM, respectively. This molecule showed a GI50 in assay [2] of more than 100 µM.
Consider `O=C(Cc1cccc(OC(F)(F)F)c1)Nc1ccc(Oc2ccnc3[nH]c(=O)[nH]c23)c2ccccc12`, for which the IC50 is more than 10 µM in assay [1] and more than 100 µM in assay [3]. This molecule also came in with a GI50 in assay [2] of 3.1 µM.
Taken in the same sequence, the figures for `O=C(Nc1ccc(Cl)c(C(F)(F)F)c1)Nc1ccc(Oc2ccnc3[nH]c(=O)[nH]c23)cc1F` were 0.008 µM, 2.17 µM and 1.53 µM.
Regarding `COc1cc(NC(=O)Nc2cccc(C(F)(F)F)c2)ccc1Oc1ccnc2[nH]c(=O)[nH]c12`, the IC50 in assay [1] came to 0.016 µM; in assay [3] it was 29.4 µM. The same molecule showed a GI50 in assay [2] of more than 100 µM.
Taken in the same sequence, the figures for `O=C(Nc1cc(C(F)(F)F)ccc1N1CCOCC1)Nc1ccc(Oc2ccnc3[nH]c(=O)[nH]c23)c2ccccc12` were 0.014 µM, 0.346 µM and 0.291 µM.
For the molecule `O=C(Nc1cccc(F)c1)Nc1ccc(Oc2ccnc3[nH]c(=O)[nH]c23)c2ccccc12`, the IC50 in assay [1] is 0.037 µM; in assay [3], 0.214 µM. In assay [2], this molecule showed a GI50 of 0.29 µM.
Taken in the same sequence, the figures for `Cn1c(=O)[nH]c2nccc(Oc3ccc(NC(=O)Nc4cccc(SC(F)(F)F)c4)c4ccccc34)c21` were 0.024 µM, 1.46 µM and 1.2 µM.
As for `CN(C)c1cc(Oc2ccnc3[nH]c(=O)[nH]c23)ccc1NC(=O)Nc1ccc(Cl)c(C(F)(F)F)c1`, the IC50 in assay [1] worked out at 10 µM; in assay [3], 20.7 µM. This molecule returned a GI50 in assay [2] of 5.34 µM.
Turning to `Cn1c(=O)[nH]c2nccc(Oc3ccc(NC(=O)Nc4cccc(C(F)(F)F)c4)c4ccccc34)c21`, the values for the IC50 in assay [1] and in assay [3] were 0.01 µM and 0.6 µM, respectively. Growth in assay [2] was halved (GI50) at 0.81 µM.
Taken in the same sequence, the figures for `COc1cc(NC(=O)Nc2ccc(Cl)c(C(F)(F)F)c2)ccc1Oc1ccnc2[nH]c(=O)[nH]c12` were 0.025 µM, 5.5 µM and 6.2 µM.
Taken in the same sequence, the figures for `CSc1cc(Oc2ccnc3[nH]c(=O)[nH]c23)ccc1NC(=O)Nc1cc(C(F)(F)F)ccc1F` were 0.012 µM, 3.06 µM and 2.6 µM.
Taken in the same sequence, the figures for `CS(=O)(=O)c1cc(Oc2ccnc3[nH]c(=O)[nH]c23)ccc1NC(=O)Nc1ccc(Cl)c(C(F)(F)F)c1` were 0.09 µM, 11 µM and 11.9 µM.
For the molecule `COc1cc(Oc2ccnc3[nH]c(=O)[nH]c23)ccc1NC(=O)Nc1ccc(Cl)c(C(F)(F)F)c1`, the IC50 in assay [1] was 0.106 µM; in assay [3] it was more than 100 µM.
As for `Cn1c(=O)[nH]c2nccc(Oc3ccc(NC(=O)Nc4cc(C(F)(F)F)ccc4F)c4ccccc34)c21`, the IC50 in assay [1] turned out to be 0.017 µM; in assay [3], 0.81 µM. For the same molecule, in assay [2], halving of growth (GI50) required 0.49 µM.
Taken in the same sequence, the figures for `O=C(Nc1cccc(SC(F)(F)F)c1)Nc1ccc(Oc2ccnc3[nH]c(=O)[nH]c23)cc1F` were 0.007 µM, 4.15 µM and 1.19 µM.
For `O=C(Cc1cccc(C(F)(F)F)c1)Nc1ccc(Oc2ccnc3[nH]c(=O)[nH]c23)c2ccccc12`, the values for the IC50 in assay [1] and in assay [3] were more than 10 µM and more than 100 µM, respectively.
For `O=C(Nc1ccc(Oc2ccnc3[nH]c(=O)[nH]c23)cc1F)Nc1cc(C(F)(F)F)ccc1F`, the IC50 in assay [1] is 0.007 µM; in assay [3], 1.29 µM. Moreover, the GI50 in assay [2] turned out to be 1.15 µM.
Taken in the same sequence, the figures for `O=C(Nc1ccc(Cl)c(C(F)(F)F)c1)Nc1ccc(Oc2ccnc3[nH]c(=O)[nH]c23)cc1C(F)(F)F` were 0.022 µM, 3.58 µM and 0.93 µM.
`Cn1c(=O)[nH]c2c(Oc3ccc(NC(=O)Nc4cc(C(F)(F)F)ccc4F)c4ccccc34)ccnc21`: the IC50 in assay [1] is 0.167 µM; in assay [3] it was 2 µM. In assay [2], this molecule came in with a GI50 of 0.73 µM.
Taken in the same sequence, the figures for `Cc1c(NC(=O)Nc2ccc(Cl)c(C(F)(F)F)c2)ccc(Oc2ccnc3[nH]c(=O)[nH]c23)c1C` were 0.056 µM, 3.9 µM and 2 µM.
Taken in the same sequence, the figures for `O=C(Nc1ccc(F)c(F)c1)Nc1ccc(Oc2ccnc3[nH]c(=O)[nH]c23)c2ccccc12` were 0.22 µM, more than 100 µM and 5.5 µM.
Taken in the same sequence, the figures for `Cc1cc(Oc2ccnc3[nH]c(=O)[nH]c23)ccc1NC(=O)Nc1ccc(Cl)c(C(F)(F)F)c1` were 0.037 µM, 4.72 µM and 5.9 µM.
For `Cn1c(=O)[nH]c2nccc(Oc3ccc(NC(=O)c4cccc(OC(F)(F)F)c4)c4ccccc34)c21`, the IC50 in assay [1] came to 5.2 µM; in assay [3], 31 µM. Halving of growth in assay [2] (GI50) required 12 µM.
Taken in the same sequence, the figures for `O=C(Nc1cccc(C(F)(F)F)c1)Nc1ccc(Oc2ccnc3[nH]c(=O)[nH]c23)cc1F` were 0.012 µM, 3.45 µM and 1.61 µM.
For `CNC(=O)c1cc(Oc2ccc(NC(=O)Nc3ccc(Cl)c(C(F)(F)F)c3)cc2)ccn1`, the result with WM1361 was inactive.
In the case of `Cn1c(=O)[nH]c2nccc(Oc3ccc(NC(=O)Nc4ccc(Cl)c(C(F)(F)F)c4)c4ccccc34)c21`, the IC50 in assay [1] was determined as 0.023 µM; in assay [3], 0.77 µM. The molecule further showed a GI50 in assay [2] of 1.04 µM.
Taken in the same sequence, the figures for `O=C(Nc1cccc(C(F)(F)F)c1)Nc1ccc(Oc2ccnc3[nH]c(=O)[nH]c23)c2ccccc12` were 0.006 µM, 1.91 µM and 0.32 µM.
In assay [2], `O=C(Nc1ccc(Oc2ccnc3[nH]c(=O)[nH]c23)cc1)Nc1ccc(Cl)c(C(F)(F)F)c1` gave a GI50 of 4.2 µM. The same molecule registered an IC50 in assay [3] of 2.39 µM.
Turning to `Cn1c(=O)[nH]c2nccc(Oc3ccc(NC(=O)c4cccc(SC(F)(F)F)c4)c4ccccc34)c21`, the IC50 in assay [1] amounted to 4.6 µM; in assay [3], 18.4 µM. Moreover, the GI50 in assay [2] was found to be 7.6 µM.
On to `O=C(Nc1ccc(Oc2ccnc3[nH]c(=O)[nH]c23)c(F)c1)Nc1ccc(Cl)c(C(F)(F)F)c1`, for which the IC50 in assay [1] amounted to 0.047 µM; in assay [3], 34 µM.
In the case of `Cn1c(=O)[nH]c2nccc(Oc3ccc(NC(=O)Nc4cccc(C(C)(C)C)c4)c4ccccc34)c21`, the IC50 in assay [1] is 0.037 µM; in assay [3], 1.06 µM. The GI50 in assay [2] turned out to be 1.13 µM.
Taken in the same sequence, the figures for `Cc1cc(NC(=O)Nc2ccc(Cl)c(C(F)(F)F)c2)ccc1Oc1ccnc2[nH]c(=O)[nH]c12` were 0.023 µM, 59 µM and 1.79 µM.
Taken in the same sequence, the figures for `O=C(Nc1ccc(Cl)c(C(F)(F)F)c1)Nc1ccc(Oc2ccnc3[nH]c(=O)[nH]c23)c2ccccc12` were 0.03 µM, 0.559 µM and 0.47 µM.
Taken in the same sequence, the figures for `Cn1c(=O)[nH]c2nccc(Oc3ccc(NC(=O)Nc4ccc(Cl)c(C(F)(F)F)c4)c(F)c3)c21` were 0.01 µM, 21 µM and 100 µM.
With `Cn1c(=O)[nH]c2c(Oc3ccc(NC(=O)Nc4ccc(Cl)c(C(F)(F)F)c4)c4ccccc34)ccnc21`, the IC50 was 0.156 µM in assay [1] and 3.14 µM in assay [3]. In assay [2], this molecule showed a GI50 of 2.3 µM.

(Values after ChEMBL document CHEMBL1136991, “Novel potent BRAF inhibitors: toward 1 nM compounds through optimization of the central phenyl ring” (J Med Chem, 2009).)
